procasp3 activ: activates human procaspase-3; actives 0.11% (n = 330,000); activation, % at 8.5 µM; recombinant procaspase-3 D3A, Ac-DEVD-pNA absorbance 405 nm; P42574;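 active = activation above the mean of all tested compounds plus 3 SD, cut at about 21% in these data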;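 note: 0% = DMSO alone and 100% = DMSO wells spiked with extra 5 µM PC-3 D3A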
Target sequence (P42574 whole entry D9A/D28A/D175A): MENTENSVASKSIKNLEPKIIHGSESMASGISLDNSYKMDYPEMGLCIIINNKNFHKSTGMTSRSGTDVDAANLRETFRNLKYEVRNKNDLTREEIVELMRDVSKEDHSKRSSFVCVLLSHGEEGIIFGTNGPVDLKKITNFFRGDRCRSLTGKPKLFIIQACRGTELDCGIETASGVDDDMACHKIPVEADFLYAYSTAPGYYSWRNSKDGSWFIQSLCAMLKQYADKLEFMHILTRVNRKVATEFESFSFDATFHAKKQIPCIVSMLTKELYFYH
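Assay system: Procaspase-3 D3A mutant, all three cleavage aspartates alanine. Buffer or medium: Zinc-free HEPES saline buffer with Triton X-100. Times: 1 h compound preincubation, 2 h substrate hydrolysis at 25 °C. Measured by: 405 nm absorbance of p-nitroaniline, reads at 0 and 120 min. Read-out basis: percent activation relative to control range. Replicates: singlicate.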
aDG glyco act: alpha-DG glycosylation activation | Pro5-aDG cells, alpha-DG glycosylation AlphaScreen (IIH6); 0% Pro5, 100% B10-LARGE cell signal | activation, % at 10 µM | actives 0.22% (n = 360,000);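 active = activation of at least 8% versus controls, or a plate z-score of at least 8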;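 note: Pro5 are CHO cells carrying HIG-tagged alpha-DG that lacks glycosylation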
procasp7 counter: counter-screen: procaspase-7 (human) activation | P55210 | recombinant procaspase-7, Ac-DEVD-pNA absorbance 405 nm; D23A/D198A/D206A triple mutant, cannot self-cleave; scale: DMSO 0, 5 µM enzyme 100 | activation, % at 8.5 µM | actives 0.093% (n = 330,000);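 active = percent activation above the screen-wide mean plus 3 SD, cut at about 25% in these data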
Target sequence (P55210 whole entry D23A/D198A/D206A): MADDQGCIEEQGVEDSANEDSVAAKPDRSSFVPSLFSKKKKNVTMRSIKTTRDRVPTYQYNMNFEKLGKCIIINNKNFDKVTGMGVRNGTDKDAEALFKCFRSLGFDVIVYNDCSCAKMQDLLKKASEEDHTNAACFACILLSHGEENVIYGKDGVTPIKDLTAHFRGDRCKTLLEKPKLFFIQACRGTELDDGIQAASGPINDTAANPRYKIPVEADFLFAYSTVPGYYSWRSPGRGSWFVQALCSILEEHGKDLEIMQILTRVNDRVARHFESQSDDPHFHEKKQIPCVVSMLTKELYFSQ
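signal = Epi-absorbance of released pNA at 405 nm, two timepoints | assay system = Uncleavable procaspase-7 mutant enzyme | reagent = Ac-DEVD-pNA substrate, 400 µM as added | times = 1 h enzyme–compound preincubation and 2 h substrate reaction, both 25 °C | benchmarks = low DMSO alone, high DMSO plus 5 µM PC-7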
T cell modulator: modulates CD8 T cell binding to vesicles. actives 0.068% (n = 330,000). response (vesicle binding), % at 7 µM. 2C CD8+ T cell-vesicle binding, flow cytometry; hits give low values;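 active = response, share of CD8 T cells binding vesicles, and their 90th percentile fluorescence all below set limits, cut at about 80% in these data, passing the limit was not always enough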;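 note: values below 100% mean blocked vesicle binding to the CD8+ T cells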
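material = purified 2C TCR transgenic mouse naive CD8+ T cells | controls = Unloaded micro-vesicles (low), QL9 vesicles with 0.7% DMSO (high) | detection = cytometric PE anti-B7-1 and Alexa647 anti-CD8 signals after 1% paraformaldehyde fixation | incubation = binding step 1.5 h, 37 °C, antibody labelling 20 min, ice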
CaV13 ICDI inh: Disruptors of the CACNA1D IQ motif to Ca2+-dependent inactivation inhibitor domain association, primary screening, Förster resonance energy transfer in intact living … | actives 0.098% (n = 340,000) | HEK cells, CFP/YFP FRET ICDI-IQ, plate reader, 10 min; percent FRET-ratio fall versus neutral wells | inhibition, % at 12.3 µM;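 active = mean replicate inhibition of at least 30% and at least 1% of replicates passing that level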;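 note: 0% = median of the neutral control wells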
GRK2 inh: inhibitors of human GRK2 displacing RNA aptamer; bead flow cytometry, FAM-aptamer displacement from GRK2; inhibition of aptamer binding, % at 10 µM; actives 0.59% (n = 330,000); AID 488847;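 active = inhibition of aptamer binding above 40%, roughly 3 SD of noise, on plates passing a quality check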;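 note: median bead fluorescence of bound FAM aptamer so fluorescent compounds give negative values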
GRK2 inh confirm: human GRK2 inhibition confirmation, cherry pick 1. shares compounds with GRK2 inh. bead-bound GRK2, FAM-aptamer displacement, flow cytometry. aptamer displacement, % at 10 µM. actives 4% (n = 2,000). AID 504451;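 active = aptamer displacement above 40%, near three times the noise of non-fluorescent compounds, on plates passing quality checks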;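 note: negative values mostly reflect intrinsic compound fluorescence rather than true enhancement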
FAM quench CP1: aptamer fluorescence quenching in GRK2 counter-screen. fluorescence response (% of DMSO), % at 10 µM. 2,000 tested, under 10 active. shares compounds with GRK2 inh. Carboxyfluorescein RNA aptamer on beads, flow cytometry quenching; hits give low values;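 active = compounds that quench the bead-bound fluorescent RNA probe, cutting fluorescence to under half of the solvent control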;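 note: counterscreen run without GRK2 so only probe quenching by compound is measured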
GRK2 CP2: human GRK2 inhibition confirmation, cherry pick 2; bead-bound GRK2, FAM-aptamer displacement, flow cytometry; 360 tested, under 10 active; shares compounds with GRK2 inh; AID 504782; inhibition of aptamer binding, % at 10 µM;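 active = inhibition of aptamer binding above 40%, about triple the noise seen with nonglowing compounds, on plates passing quality control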;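 note: negative values mostly come from compounds that fluoresce themselves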
FAM quench SP: quenches fluorescent RNA aptamer, GRK2 hit artifact; fluorescence response vs DMSO, % at 10 µM; AID 588494; 360 tested, under 10 active; carboxyfluorescein RNA aptamer beads, flow cytometry quenching; hits give low values; shares compounds with GRK2 inh;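 active = response vs DMSO under 50%, meaning signal dropped by over half, treated as fluorescence quencher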;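 note: labelled aptamer on streptavidin beads without GRK2 as a quench counter-screen; 100% = bead fluorescence of DMSO wells and lower means quenching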
* hit, by the source's call; i = inactive; nt = no result given. A selection: hits, their analogues and other compounds. The true share with any hit is near 1.1%.

SMILES | procasp3 activ | aDG glyco act | procasp7 counter | T cell modulator | CaV13 ICDI inh | GRK2 inh | GRK2 inh confirm | FAM quench CP1 | others
COc1ccc(C(=O)Nc2c(O)ccc3ccccc23)cc1 | -4 | 0 | -9 | 329 | -2 | 98* | -3 | 95
Cc1nnc(SCc2ccc(CC(=O)O)cc2)o1 | -2 | 0 | 6 | 256 | -5 | 54* | 3 | 102
O=C(Oc1c(-c2ccccc2)oc2ccccc2c1=O)c1ccccc1 | -16 | 0 | -41 | 355 | -11 | 0 | nt | nt
O=C(CSc1nc2ccc([N+](=O)[O-])cc2s1)NCC1CCCO1 (stereo not drawn) | -5 | 0 | 7 | 159 | -5 | 90* | 1 | 102
N#CCOC(=O)c1cc(S(=O)(=O)N2CCCCC2)ccc1N1CCOCC1 | 8 | 0 | 1 | 369 | -11 | 0 | nt | nt
CCCOc1ccc(/C=C2\SC(N)=NC2=O)cc1OC | 1 | 0 | -8 | 254 | -3 | 1 | nt | nt
CCC(C)c1ccc(NC(=S)NCc2cccnc2)cc1 (stereo not drawn) | -2 | 0 | -5 | 119 | -8 | 0 | nt | nt
CCn1nc(C(=O)Nc2cccc3ccccc23)c(Cl)c1Cl | -6 | 0 | -4 | 345 | 20 | 0 | nt | nt
CCOc1ccc(NC(=O)CN(C)c2ccc(S(=O)(=O)N3CCOCC3)cn2)cc1OCC | 7 | 0 | 7 | 369 | -6 | 3 | nt | nt
Cc1cc(C)cc(C(=O)N2CCN(c3ccccn3)CC2)c1 | 0 | 0 | 5 | i | 10 | 3 | -4 | 99
COc1cccc(NC(=O)COC(=O)/C=C/c2ccc(Cl)cc2Cl)c1 | 5 | 0 | -7 | 897 | -3 | 15 | nt | nt
Cc1ccc(S(=O)(=O)c2nc(S(=O)(=O)c3ccc(C)cc3)c(N3CCN(CCO)CC3)s2)cc1 | -8 | 0 | 11 | 711 | -8 | 0 | -3 | 97
O=C(NCc1ccccc1Cl)c1cccc(NC(=O)c2ccccc2)c1 | 13 | 0 | 9 | 995 | -2 | 0 | 2 | 122
[O-][n+]1ccccc1C(O)CSc1ccccc1 (stereo not drawn) | nt | nt | nt | nt | -5 | nt | nt | nt
CCCNC(=O)CS(=O)(=O)Cc1nc(-c2cccc(OC)c2)oc1C | 3 | 1 | 3 | 519 | -5 | 0 | nt | nt
CCC(C)(C)n1nnnc1C(c1ccc2ncccc2c1)N1CCN(c2ccc(O)cc2)CC1 (stereo not drawn) | -22 | 0 | -27 | 287 | -7 | 0 | nt | nt
Cc1ccc(S(=O)(=O)Oc2cccc(N3C(=O)C4CC=CCC4C3=O)c2)cc1 (stereo not drawn) | 6 | 0 | 3 | 312 | -3 | 71* | 1 | 100
Cc1c(NC(=O)Nc2ccccc2[N+](=O)[O-])c(=O)n(-c2ccccc2)n1C | 4 | 0 | -2 | 463 | -4 | 13 | 1 | 101
CCCc1ccc(OCc2ccc(C(=O)N3CCN(c4ccccn4)CC3)o2)c(OC)c1 | 2 | 2 | 8 | 441 | -7 | 47* | 2 | 96
Cc1cc(NS(=O)(=O)c2ccc(NC(=O)Nc3cccc(C(F)(F)F)c3)cc2)no1 | 1 | 0 | 12 | 334 | -2 | 3 | nt | nt
COC(=O)[C@H](Cc1ccccc1)NC(=O)N1CCN(c2ccccc2)CC1 | 7 | 0 | 4 | 346 | -11 | 4 | nt | nt

Compound activity (PubChem)
